Assay [1] deals with HeLa C3. Kind of assay: Induction of apoptosis in human HeLaC3 cells assessed as reduction of yellow fluorescent protein/cyan fluorescent protein emission ratio below 3 at 20 uM after 48 hrs using fluorescent plate reader. It counts as functional, cell-based. Summed up:
(§1)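 HeLa-C3 cells express a caspase-3-cleavable CFP/YFP biosensor and are grown in MEM with 10% FBS and penicillin/streptomycin at 37 °C, 5% CO2. Seed 7500 cells per well and incubate 12-16 h. Take a 0 h read (ex 440 nm; em 486 nm CFP, 535 nm YFP), then replace the medium with compound-containing medium; include cell-free background wells. Read repeatedly up to 72 h. A YFP/CFP ratio below 3 scores as apoptotic. Triplicate wells, three experiments; 0.1% DMSO negative control.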

In assay [2] the test system is HeLa C3. As to the kind of experiment: Induction of apoptosis in human HeLaC3 cells assessed as reduction of yellow fluorescent protein/cyan fluorescent protein emission ratio below 3 at 20 uM after 24 hrs using fluorescent plate reader. It counts as functional, cell-based. Summed up:
as §1

Assay [3] has as its system HeLa C3. As to the kind of experiment: Induction of apoptosis in human HeLaC3 cells assessed as reduction of yellow fluorescent protein/cyan fluorescent protein emission ratio below 3 at 20 uM after 72 hrs using fluorescent plate reader. It counts as functional, cell-based. Summed up: as §1
The subject of assay [4] is HeLa C3. As to the kind of experiment: Induction of apoptosis in human HeLaC3 cells assessed as shrinkage and detached morphology at 20 uM after 72 hrs. Format: functional, cell-based.
Assay [5] deals with HeLa C3. Kind of assay: Induction of apoptosis in human HeLaC3 cells assessed as shrinkage and detached morphology at 20 uM after 48 hrs. Format: functional, cell-based.
The test system of assay [6] is HeLa C3. Kind of assay: Induction of apoptosis in human HeLaC3 cells assessed as shrinkage and detached morphology at 20 uM after 24 hrs. Format: functional, cell-based.
Assay [7] relates to HeLa C3. Kind of assay: Induction of apoptosis in human HeLaC3 cells assessed as shrinkage and detached morphology at 500 nM after 24 hrs.
Assay [8] has as its system HeLa C3. As to the kind of experiment: Induction of apoptosis in human HeLaC3 cells assessed as shrinkage and detached morphology at 500 nM after 48 hrs.
Assay [9] relates to HeLa C3. Kind of assay: Induction of apoptosis in human HeLaC3 cells assessed as reduction of yellow fluorescent protein/cyan fluorescent protein emission ratio below 3 at 500 nM after 48 hrs using fluorescent plate reader.
Assay [10] has as its system HeLa C3. As to the kind of experiment: Induction of apoptosis in human HeLaC3 cells assessed as reduction of yellow fluorescent protein/cyan fluorescent protein emission ratio below 3 at 500 nM after 72 hrs using fluorescent plate reader.
Assay [11] relates to HeLa C3. As to the kind of experiment: Induction of apoptosis in human HeLaC3 cells assessed as shrinkage and detached morphology at 500 nM after 72 hrs.
The test system of assay [12] is HeLa C3. As to the kind of experiment: Induction of apoptosis in human HeLaC3 cells assessed as reduction of yellow fluorescent protein/cyan fluorescent protein emission ratio below 3 at 500 nM after 24 hrs using fluorescent plate reader.

For nine molecules, Activity results are on record in ChEMBL document CHEMBL1151810, “Bioassay-guided isolation of xanthones and polycyclic prenylated acylphloroglucinols from Garcinia oblongifolia” (J Nat Prod, 2009).

The source made the active and inactive calls. The rule behind the calls is not given here.

Take `CC1(C)C=Cc2cc3c(=O)c4c(O)cc(O)cc4oc3c(O)c2O1`: the result with HeLa C3 [1] and with HeLa C3 [2] was inactive. The result in the assay with HeLa C3 [3] was Active.

For `CC(C)=CCC/C(C)=C/C[C@@H]1C[C@@]2(CC=C(C)C)C(=O)c3c(oc4cc(O)c(O)cc4c3=O)[C@](CC=C(C)C)(C2=O)C1(C)C`, the result in the assay with HeLa C3 [1] and in the assay on HeLa C3 [3] was Active. For the same molecule, the outcome with HeLa C3 [2] was inactive.

As to `COc1cc(O)c2c(=O)c3ccc(O)c(O)c3oc2c1CCC(C)(C)O`, the result in the assay with HeLa C3 [1] and in the assay on HeLa C3 [2] was inactive. Moreover, the result in the assay with HeLa C3 [3] was Active.

`CC(C)=CCC/C(C)=C/C[C@@H]1C[C@]2(CC=C(C)C)C(=O)[C@@](CC=C(C)C)(C(=O)C(C(=O)c3ccc(O)c(O)c3)=C2O)[C@@]1(C)CCC=C(C)C`: the result in the assay with HeLa C3 [1], in the assay with HeLa C3 [2], in the assay with HeLa C3 [4], in the assay on HeLa C3 [3], in the assay on HeLa C3 [5] and in the assay on HeLa C3 [6] was Active.

With `CC(C)=CCC/C(C)=C/C[C@H]1C[C@@]2(CC=C(C)C)C(=O)c3c(oc4cc(O)c(O)cc4c3=O)[C@](CC=C(C)C)(C2=O)C1(C)C`, the outcome in the assay on HeLa C3 [1] and with HeLa C3 [3] was Active. For the same molecule, the outcome in the assay with HeLa C3 [2] was inactive.

Turning to `CC(C)=CCC/C(C)=C/C[C@H]1C[C@]2(C/C=C(\C)CCC=C(C)C)C(=O)[C@@](CC=C(C)C)(C(=O)C(C(=O)c3ccc(O)c(O)c3)=C2O)C1(C)C`, the outcome in the assay with HeLa C3 [1] and with HeLa C3 [2] was inactive. For the same molecule, in the assay with HeLa C3 [3], the outcome was Active.

For `CC(C)=CCC/C(C)=C/C[C@@H]1C[C@]2(CC=C(C)C)C(=O)[C@@](CC=C(C)C)(C(=O)C(C(=O)c3ccc(O)c(O)c3)=C2O)C1(C)C`, the result in the assay with HeLa C3 [1] and with HeLa C3 [3] was Active. The outcome in the assay with HeLa C3 [2] was inactive.

As to `COc1cc(O)c2c(=O)c3c(CC=C(C)C)cc(O)c(O)c3oc2c1C/C=C(\C)CCC=C(C)C`, the outcome in the assay with HeLa C3 [1] and with HeLa C3 [3] was Active. The result with HeLa C3 [2] was inactive.

Consider `CC(=O)O[C@H]1C(=O)[C@@]2(C)[C@H]([C@H](OC(=O)c3ccccc3)[C@]3(O)C[C@H](OC(=O)[C@H](O)[C@@H](NC(=O)c4ccccc4)c4ccccc4)C(C)=C1C3(C)C)[C@]1(OC(C)=O)CO[C@@H]1C[C@@H]2O`, for which the outcome with HeLa C3 [7], with HeLa C3 [8], in the assay on HeLa C3 [9], in the assay on HeLa C3 [10] and with HeLa C3 [11] was Active. In the assay with HeLa C3 [12], the result was inactive.
